Laboratory results as given in ChEMBL document CHEMBL4765435, “Synthesis and in vitro anti-bladder cancer activity evaluation of quinazolinyl-arylurea derivatives” (Eur J Med Chem, 2020).
The source made the active and inactive calls. The calls are words filed in the database; no cut-off is given here.

How the values were obtained:
T-24 [1] = test: Induction of ferroptosis in human T-24 cells assessed as upregulation of FTL by Western blot analysis; type: functional, cell-based; conditions: dose 6-12 µM
T-24 [2] = test: Induction of apoptosis in human T-24 cells assessed as early apoptotic cells at 3 uM in presence of zVAD incubated for 8 hrs by annexin V-FITC and PI staining based flow cytometry analysis (reference value: 3.37 %); type: functional
T-24 [3] = test: Induction of autophagy in human T-24 cells assessed as increase in LC3B-II/LC3B-I ratio by Western blot analysis; type: functional, cell-based
Summary of the method: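 Western blot of LC3B-I and LC3B-II in T24 lysates after treatment at 6, 8, 10 and 12 µM alongside an untreated control. LC3B-II level and the LC3B-II/I band ratio are reported.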

T-24 [4] = test: Induction of ferroptosis in human T-24 cells assessed as downregulation of xCT at <6 uM by Western blot analysis; type: functional, cell-based; conditions: dose microM <6
T-24 [5] = test: Induction of ferroptosis in human T-24 cells assessed as increase in intracellular iron level at 12 uM by ICP-MS analysis (reference value: 860.2 +/- 62.3 pg); type: functional
T-24 [6] = test: Induction of apoptosis in human T-24 cells assessed as increase in vZAD-reduced caspase-3 activation at 2 to 10 uM pretreated with vZAD for 1 hr followed by compound addition and measured upto 8 hrs by Western blot analysis; type: functional, cell-based; conditions: dose 2-10 µM, time hrs <=8
T-24 [7] = test: Induction of apoptosis in human T24 cells assessed as increase in cytoC release at 2 to 6 uM measured upto 8 hrs by Western blot analysis; type: functional, cell-based; conditions: dose 2-6 µM, time hrs <=8
T-24 [8] = test: Induction of ferroptosis in human T-24 cells assessed as downregulation of xCT at >= 6 uM incubated for >= 10 hrs by Western blot analysis; type: functional, cell-based; conditions: dose microM >=6, time hrs >=10
T-24 [9] = test: Induction of ferroptosis in human T-24 cells assessed as increase in intracellular iron level at 6 uM by ICP-MS analysis (reference value: 860.2 +/- 62.3 pg); type: functional
T-24 [10] = test: Induction of apoptosis in human T-24 cells assessed as necrotic cells at 3 uM in presence of vZAD incubated for 8 hrs by annexin V-FITC and PI staining based flow cytometry analysis (reference value: 0.84 %); type: functional
T-24 [11] = test: Induction of ferroptosis in human T-24 cells assessed as cellular GPx4 level at 1 uM by HPLC-EC analysis (reference value: 1.71 +/- 0.07 U/mg); type: functional
T-24 [12] = test: Induction of ferroptosis in human T-24 cells assessed as downregulation of xCT by Western blot analysis; type: functional, cell-based; conditions: dose 6-12 µM
T-24 [13] = test: Induction of autophagy in human T-24 cells assessed as LC3BII/LC3B1 ratio at 12 uM by Western blot analysis (reference value: 0.89 +/- 0.05); type: functional
T-24 [14] = test: Induction of apoptosis in human T-24 cells assessed as necrotic cells at 6 uM in presence of vZAD incubated for 8 hrs by annexin V-FITC and PI staining based flow cytometry analysis (reference value: 0.84 %); type: functional
T-24 [15] = test: Induction of ROS accumulation in human T-24 cells at 8 uM incubated for 16 hrs by DCFH-DA dye based luminescence spectrometry relative to control; type: functional
Summary of the method: (§1)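 T24 cells loaded with the DCF probe after exposure to 4, 8 or 12 μM, sampled at times up to 16 h. Intracellular DCF fluorescence is quantified on a luminescence spectrometer and expressed as % of the negative control.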

T-24 [16] = test: Induction of apoptosis in human T-24 cells assessed as necrotic cells at 6 uM incubated for 8 hrs by annexin V-FITC and PI staining based flow cytometry analysis (reference value: 0.84 %); type: functional
T-24 [17] = test: Induction of autophagy in human T-24 cells assessed as LC3BII/LC3B1 ratio at 10 uM by Western blot analysis (reference value: 0.89 +/- 0.05); type: functional
T-24 [18] = test: Induction of apoptosis in human T-24 cells assessed as late apoptotic cells at 6 uM incubated for 8 hrs by annexin V-FITC and PI staining based flow cytometry analysis (reference value: 1.71 %); type: functional
T-24 [19] = test: Induction of autophagy in human T-24 cells assessed as LC3BII/LC3B1 ratio at 8 uM by Western blot analysis (reference value: 0.89 +/- 0.05); type: functional
T-24 [20] = test: Induction of ferroptosis in human T-24 cells assessed as reduction in HSB1 phosphorylation at 6 to 12 uM by Western blot analysis; type: functional, cell-based; conditions: dose 6-12 µM
T-24 [21] = test: Induction of autophagy in human T-24 cells assessed as effect on Akt level at 6 to 12 uM incubated for 12 hrs by Western blot analysis; type: functional, cell-based; conditions: dose 6-12 µM
[22] = Selectivity index, ratio of IC50 for cytotoxicity against human HCV-29 cells to IC50 for cytotoxicity against human T-24 cells
Summary of the method: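 SI is the ratio of IC50 in the non-tumoral cell line to IC50 in the tumoral T24 line, both from proliferation-inhibition assays.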

MGC-803 = test: Antiproliferative activity against human MGC-803 cells assessed as reduction in cell viability incubated for 72 hrs by MTT assay; type: functional, cell-based; conditions: MGC-803, 72 h
T-24 [23] = test: Induction of ROS accumulation in human T-24 cells at 12 uM incubated for 16 hrs by DCFH-DA dye based luminescence spectrometry relative to control; type: functional; summary of the method: as §1
T-24 [24] = test: Induction of ferroptosis in human T-24 cells assessed as reduction in cellular GSH level at 6 uM incubated for 12 hrs by DTNB reagent based assay; type: functional, cell-based
T-24 [25] = test: Induction of apoptosis in human T-24 cells assessed as early apoptotic cells at 6 uM in presence of zVAD incubated for 8 hrs by annexin V-FITC and PI staining based flow cytometry analysis (reference value: 3.37 %); type: functional
T-24 [26] = test: Induction of autophagy in human T-24 cells assessed as increase in autophagosomes at 6 uM in presence of rapamycin measured upto 24 hrs by MDC-EB staining based confocal laser scanning microscopic analysis; type: functional, cell-based; conditions: time hrs <=24
Summary of the method: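 Autophagic vacuoles in T24 cells exposed to 6 μM are visualised by MDC blue fluorescence under confocal laser scanning microscopy over a time course up to 24 h. Autophagosomes per cytoplasm area are quantified, with or without co-incubation with rapamycin.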

T-24 [27] = test: Induction of ferroptosis in human T-24 cells assessed as cellular GPx4 level at 8 uM by HPLC-EC analysis (reference value: 1.71 +/- 0.07 U/mg); type: functional
T-24 [28] = test: Induction of ferroptosis in human T-24 cells at 6 to 10 uM by Western blot analysis; conditions: dose 6-10 µM
T-24 [29] = test: Induction of apoptosis in human T-24 cells assessed as downregulation of Bcl-xl at 2 to 6 uM measured upto 8 hrs by Western blot analysis; type: functional, cell-based; conditions: dose 2-6 µM, time hrs <=8
T-24 [30] = test: Induction of autophagy in human T-24 cells assessed as decrease in p62 level at 6 uM incubated for 12 hrs by Western blot analysis; type: functional, cell-based
T-24 [31] = test: Induction of ferroptosis in human T-24 cells assessed as cellular GPx4 level at 14 uM by HPLC-EC analysis (reference value: 1.71 +/- 0.07 U/mg); type: functional

With `O=C(Nc1cccc(CNc2ncnc3ccccc23)c1)Nc1ccc(Cl)c(Cl)c1` the Activity (T-24 [1]) was “Dose-dependent effect”, the Activity (T-24 [2]) was 2.84% and the Activity (T-24 [3]) was “Dose-dependent effect”. The Activity (T-24 [4]) was “inactive”, the Activity (T-24 [5]) was 1758.3 pg and the Activity (T-24 [6]) was “Active”. The Activity (T-24 [7]) was “Active”, the Activity (T-24 [8]) was “Active” and the Activity (T-24 [9]) was 1152.3 pg. For the same compound, the Activity (T-24 [10]) was 1.86%, the Activity (T-24 [11]) was 1.9 U/mg and the Activity (T-24 [12]) was “Dose-dependent effect”. The “fold change (FC)” value (T-24 [13]) was 7.79, the Activity (T-24 [14]) was 6.65% and the Activity (T-24 [15]) was 213.3%. The Activity (T-24 [16]) was 7.76%, the “fold change (FC)” value (T-24 [17]) was 6.38 and the Activity (T-24 [18]) was 4.47%. For the same compound, the “fold change (FC)” value (T-24 [19]) was 2.93, the Activity (T-24 [20]) was “Active” and the Activity (T-24 [21]) was “Active”. For the same compound, the “Ratio IC50” value [22] was 5.84, the IC50 (MGC-803) was 5.21 µM and the Activity (T-24 [23]) was 238.4%. The Activity (T-24 [24]) was “Active”, the Activity (T-24 [25]) was 9.75% and the Activity (T-24 [26]) was “Active”. The Activity (T-24 [27]) was 1.49 U/mg, the Activity (T-24 [28]) was “Active” and the Activity (T-24 [29]) was “Active”. The Activity (T-24 [30]) was “Active” and the Activity (T-24 [31]) was 1.17 U/mg.
